This is an account of results in ChEMBL document CHEMBL4033605 (J Nat Prod, 2017).

Calls of active or inactive are those of the source. The rule behind the calls is not given here. Where a SMILES comes first, the peptide text is derived from it. Where only a bound is given, the exact number is not on record here.

One assay deals with PANC-1. The assay can be described thus: Cytotoxic activity against human PANC1 cells assessed as zone diffusion inhibition by measuring distance to perimeter (diffusion distance units) at 36 umol by disk diffusion soft agar colony inhibition assay (reference value: 0 unit). Type of assay: functional.
A short description of assay [1]: Cytotoxic activity against human H125 cells assessed as zone diffusion inhibition by measuring distance to perimeter (diffusion distance units) at 36 umol by disk diffusion soft agar colony inhibition assay (reference value: 0 unit). The class given is functional. In general terms: In agar diffusion tests the substance spreads into inoculated agar from a disc or well.

The subject of assay [2] is LNCaP. In words: Cytotoxic activity against human LNCAP cells assessed as zone diffusion inhibition by measuring distance to perimeter (diffusion distance units) at 36 umol by disk diffusion soft agar colony inhibition assay (reference value: 0 unit). Type of assay: functional.
Assay [3] has as its system CFU-GM. The assay can be described thus: Cytotoxic activity against human CFU-GM cells assessed as zone diffusion inhibition by measuring distance to perimeter (diffusion distance units) at 36 umol by disk diffusion soft agar colony inhibition assay (reference value: 0 unit). The class given is functional.
The test system of assay [4] is CFU-GM. In words: Cytotoxic activity against human CFU-GM cells assessed as zone diffusion inhibition by measuring distance to perimeter (diffusion distance units) at 9 umol by disk diffusion soft agar colony inhibition assay (reference value: 0 unit). The class given is functional.
Assay [5] deals with CCRF-CEM. In words: Cytotoxic activity against human CEM cells assessed as zone diffusion inhibition by measuring distance to perimeter (diffusion distance units) at 9 umol by disk diffusion soft agar colony inhibition assay (reference value: 0 unit). Type of assay: functional.
Assay [6] deals with MCF7. The assay can be described thus: Cytotoxic activity against human MCF7 cells assessed as zone diffusion inhibition by measuring distance to perimeter (diffusion distance units) at 36 umol by disk diffusion soft agar colony inhibition assay (reference value: 0 unit). Type of assay: functional.
For assay [7], the target named is Dipeptidyl peptidase 4 (Homo sapiens) (UniProt P27487). The assay can be described thus: Inhibition of human recombinant DPP4 at 10 uM using H-Gly-Pro AMC substrate incubated for 30 mins by spectrophotometry. The gist of the method: (§1)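 Human recombinant DPP4 was assayed in 20 mM Tris-HCl pH 8.0 with 100 mM NaCl and 1 mM EDTA. Compound in DMSO was tested at 10 µM final, with three-fold serial dilutions down to 1.5 nM. H-Gly-Pro-AMC substrate was added as a 200 µM solution. After 30 min at 37 °C, fluorescence was read at excitation 355 and emission 455 nm. Background wells had no enzyme. All conditions were run in triplicate.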
Sequence of Dipeptidyl peptidase 4 (Homo sapiens) (P27487 whole entry, looked up, the tested form may be a part): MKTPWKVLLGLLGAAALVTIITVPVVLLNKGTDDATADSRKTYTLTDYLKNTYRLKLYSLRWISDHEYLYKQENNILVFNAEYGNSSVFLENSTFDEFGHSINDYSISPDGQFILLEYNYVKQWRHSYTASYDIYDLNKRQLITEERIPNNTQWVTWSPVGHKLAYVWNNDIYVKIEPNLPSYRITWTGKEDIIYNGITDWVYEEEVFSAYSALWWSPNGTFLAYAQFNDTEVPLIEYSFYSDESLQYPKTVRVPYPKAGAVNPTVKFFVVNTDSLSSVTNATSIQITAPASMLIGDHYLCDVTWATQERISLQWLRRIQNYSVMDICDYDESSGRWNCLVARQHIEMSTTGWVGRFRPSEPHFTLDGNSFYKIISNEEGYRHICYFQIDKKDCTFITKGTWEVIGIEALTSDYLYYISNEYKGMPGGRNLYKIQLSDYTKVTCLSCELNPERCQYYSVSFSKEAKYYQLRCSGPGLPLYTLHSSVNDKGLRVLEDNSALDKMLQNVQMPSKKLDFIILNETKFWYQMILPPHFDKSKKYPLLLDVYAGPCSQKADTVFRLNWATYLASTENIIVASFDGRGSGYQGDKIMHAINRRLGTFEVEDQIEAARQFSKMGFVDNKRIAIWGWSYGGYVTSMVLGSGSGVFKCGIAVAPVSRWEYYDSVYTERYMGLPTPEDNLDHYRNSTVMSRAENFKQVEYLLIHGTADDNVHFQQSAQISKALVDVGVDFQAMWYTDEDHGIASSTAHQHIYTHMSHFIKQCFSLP

The nature of assay [8]: Cytotoxic activity against human U251N cells assessed as zone diffusion inhibition by measuring distance to perimeter (diffusion distance units) at 36 umol by disk diffusion soft agar colony inhibition assay (reference value: 0 unit). The class given is functional.
The nature of assay [9]: Cytotoxic activity against human H116 cells assessed as zone diffusion inhibition by measuring distance to perimeter (diffusion distance units) at 9 umol by disk diffusion soft agar colony inhibition assay (reference value: 0 unit). Type of assay: functional.
The subject of assay [10] is CCRF-CEM. In words: Cytotoxic activity against human CEM cells assessed as zone diffusion inhibition by measuring distance to perimeter (diffusion distance units) at 36 umol by disk diffusion soft agar colony inhibition assay (reference value: 0 unit). Type of assay: functional.
Assay [11] in a line: Cytotoxic activity against human H125 cells assessed as zone diffusion inhibition by measuring distance to perimeter (diffusion distance units) at 9 umol by disk diffusion soft agar colony inhibition assay (reference value: 0 unit). The class given is functional.
Assay [12] in a line: Cytotoxic activity against human U251N cells assessed as zone diffusion inhibition by measuring distance to perimeter (diffusion distance units) at 9 umol by disk diffusion soft agar colony inhibition assay (reference value: 0 unit). The class given is functional.
For assay [13], the target named is Dipeptidyl peptidase 4 (Homo sapiens) (UniProt P27487). In words: Inhibition of human recombinant DPP4 at <3.33 uM using H-Gly-Pro AMC substrate incubated for 30 mins by spectrophotometry. The method in brief: as §1
In assay [14] the test system is LNCaP. In words: Cytotoxic activity against human LNCAP cells assessed as zone diffusion inhibition by measuring distance to perimeter (diffusion distance units) at 9 umol by disk diffusion soft agar colony inhibition assay (reference value: 0 unit). Type of assay: functional.
The next assay deals with OVCAR-5. In words: Cytotoxic activity against human OVCAR5 cells assessed as zone diffusion inhibition by measuring distance to perimeter (diffusion distance units) at 36 umol by disk diffusion soft agar colony inhibition assay (reference value: 0 unit). Type of assay: functional.
For another assay, the system named is HCT-116. The assay can be described thus: Cytotoxic activity against human HCT116 cells incubated for 48 hrs by MTT assay. The class given is functional, cell-based. To be noted: HCT-116, 48 h. In general terms: Tetrazolium assays rely on reduction of a dye to a coloured formazan, in cell work by metabolically active cells.
The nature of assay [15]: Cytotoxic activity against human H116 cells assessed as zone diffusion inhibition by measuring distance to perimeter (diffusion distance units) at 36 umol by disk diffusion soft agar colony inhibition assay (reference value: 0 unit). The class given is functional.
Assay [16] has as its system MCF7. The assay can be described thus: Cytotoxic activity against human MCF7 cells assessed as zone diffusion inhibition by measuring distance to perimeter (diffusion distance units) at 9 umol by disk diffusion soft agar colony inhibition assay (reference value: 0 unit). Type of assay: functional.
The next assay relates to NCI-H460. In words: Cytotoxic activity against human H460 cells incubated for 48 hrs by MTT assay. Type of assay: functional, cell-based. To be noted: NCI-H460, 48 h.

In general, inhibition refers to the relative decrease from the control value, in per cent. One may read the IC50 as the concentration that inhibits the measured activity by half. A lower IC50 goes with higher potency. As for `CC[C@H](C)[C@@H]1NC(=O)[C@@H]2CCCN2C(=O)[C@H](Cc2ccccc2)NC(=O)[C@H](C(C)C)NC(=O)[C@H](CC(C)C)NC(=O)[C@@H]2CCCN2C(=O)[C@@H]2CCCN2C(=O)[C@H](Cc2ccccc2)NC1=O` (cyclo(LVFPIFPP)), the “inhibition zone (IZ)” value is given as 200 U with PANC-1; 550 U in assay [1]; 500 U in the assay on LNCaP [2]; 700 U in the assay on CFU-GM [3]; 400 U with CFU-GM [4]; 350 U in the assay on CCRF-CEM [5]. In addition, the “inhibition zone (IZ)” value in the assay on MCF7 [6] was 500 U; in assay [8], 500 U; in assay [9], 200 U; in the assay on CCRF-CEM [10], 600 U; in [11] it was 300 U; in assay [12], 300 U. The “inhibition zone (IZ)” value in the assay on LNCaP [14] was determined as 300 U; in the assay with OVCAR-5 it was 200 U; in [15], 600 U; in the assay with MCF7 [16] it was 300 U. In [7], the inhibition was found to be 15.7%. For the same molecule, the inhibition entry in [13] was “inactive”. For the same molecule, the IC50 with HCT-116 was < 10000 nM.
The molecule `COc1cccc2c1C(=O)c1c(O)c3c(c(O)c1C2=O)C[C@@](O)(C(=O)CO)C[C@@H]3O[C@H]1C[C@H](N)[C@H](O)[C@H](C)O1` [DOXORUBICIN] displayed an IC50 with NCI-H460 of 200 nM.
